Reference: ChEMBL document CHEMBL4346668, “Novel multitarget inhibitors with antiangiogenic and immunomodulator properties” (Eur J Med Chem, 2019)
pIC50: −log10 of the molar value. Active and inactive are the calls of the source. No cut-off for these calls is given here.

Experiments:
A549 [1] = assay: Effect on VEGFR2 in human A549 cells assessed as reduction in membrane VEGFR2 level incubated for 24 hrs by confocal laser scanning microscopic method; assay type: functional, cell-based
Outline: (§1)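 A549 cells on cover glass treated 24 h with compound at 10 µM, then permeabilized (PEM-Triton X-100 0.5%) and fixed (3.7% formaldehyde). Direct staining 2 h at 37°C in darkness with Alexa Fluor 647 anti-VEGFR-2. Confocal imaging with a 63x oil objective, excitation 650 nm, emission 665 nm.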

[2] = biological target: Vascular endothelial growth factor receptor 2 (Homo sapiens) (UniProt P35968); assay: Inhibition of VEGFR2 in HMEC1 cells assessed as phosphorylated VEGFR2 level at 10 uM incubated for 24 hrs by sandwich ELISA; assay type: cell-based
Vascular endothelial growth factor receptor 2 (Homo sapiens), sequence (P35968 whole entry): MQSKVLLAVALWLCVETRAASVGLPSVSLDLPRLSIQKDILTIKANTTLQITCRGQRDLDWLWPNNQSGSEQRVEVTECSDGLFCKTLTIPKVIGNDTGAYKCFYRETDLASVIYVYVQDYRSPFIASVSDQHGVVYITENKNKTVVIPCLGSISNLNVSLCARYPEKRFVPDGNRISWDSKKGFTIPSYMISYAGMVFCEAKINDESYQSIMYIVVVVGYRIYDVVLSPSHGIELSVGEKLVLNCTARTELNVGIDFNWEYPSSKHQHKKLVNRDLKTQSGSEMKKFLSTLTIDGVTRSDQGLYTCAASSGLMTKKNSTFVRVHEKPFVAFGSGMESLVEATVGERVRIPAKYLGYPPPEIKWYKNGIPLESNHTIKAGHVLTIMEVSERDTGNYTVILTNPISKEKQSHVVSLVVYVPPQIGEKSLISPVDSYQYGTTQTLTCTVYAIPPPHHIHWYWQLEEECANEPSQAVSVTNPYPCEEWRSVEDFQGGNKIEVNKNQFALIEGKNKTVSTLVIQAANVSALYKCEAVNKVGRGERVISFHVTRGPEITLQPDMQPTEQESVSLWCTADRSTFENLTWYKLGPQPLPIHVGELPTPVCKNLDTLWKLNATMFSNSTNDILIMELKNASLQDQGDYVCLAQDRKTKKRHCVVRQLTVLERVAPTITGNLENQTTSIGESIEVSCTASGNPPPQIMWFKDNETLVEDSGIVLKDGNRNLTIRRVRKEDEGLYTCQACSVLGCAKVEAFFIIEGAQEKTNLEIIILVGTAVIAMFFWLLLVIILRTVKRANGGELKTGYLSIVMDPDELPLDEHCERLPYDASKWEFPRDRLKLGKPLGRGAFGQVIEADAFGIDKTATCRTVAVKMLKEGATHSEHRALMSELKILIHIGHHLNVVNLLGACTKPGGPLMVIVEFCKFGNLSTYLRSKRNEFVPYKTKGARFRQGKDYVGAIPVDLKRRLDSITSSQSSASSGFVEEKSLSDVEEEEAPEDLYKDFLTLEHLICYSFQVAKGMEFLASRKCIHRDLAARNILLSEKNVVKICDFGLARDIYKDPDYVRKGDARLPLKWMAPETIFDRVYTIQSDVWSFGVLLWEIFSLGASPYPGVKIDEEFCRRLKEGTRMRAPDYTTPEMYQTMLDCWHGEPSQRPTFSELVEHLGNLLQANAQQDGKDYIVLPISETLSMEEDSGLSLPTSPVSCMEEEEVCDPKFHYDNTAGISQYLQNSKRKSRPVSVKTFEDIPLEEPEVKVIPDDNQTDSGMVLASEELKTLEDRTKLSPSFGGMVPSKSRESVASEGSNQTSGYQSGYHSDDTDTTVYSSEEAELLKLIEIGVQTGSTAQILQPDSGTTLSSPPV
Outline: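 HMEC-1 cells (5 × 10⁵/well) grown to 80% confluence, starved 24 h in 0.1% FBS medium, then treated 24 h with compound. Stimulated with VEGF-165 100 ng/ml for 30 min at 37°C. Lysates Bradford-normalized; phospho-VEGFR-2 (Tyr1175) measured by sandwich ELISA, % of DMSO control.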

HT-29 [3] = assay: Antiproliferative activity against human HT-29 cells incubated for 2 days by MTT assay; assay type: functional, cell-based; conditions: HT-29, 48 h
Outline: (§2)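 MTT assay. Cells seeded at 3 × 10³/well (HeLa, A549, HMEC-1, HEK-293) or 5 × 10³/well (HT-29, MCF-7) in their growth media with serial compound dilutions from 10 mM DMSO stocks. Incubated 2 days at 37 °C, 5% CO₂, then MTT added for 3 h and formazan dissolved in DMSO. A540 read and viability expressed versus untreated cells. IC₅₀ determined graphically; three independent experiments.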

HeLa = assay: Antiproliferative activity against human HeLa cells incubated for 2 days by MTT assay; assay type: functional, cell-based; conditions: 48 h; outline: as §2
A549 [4] = assay: Effect on VEGFR2 in human A549 cells assessed as membrane VEGFR2 level at 10 uM incubated for 24 hrs by flow cytometric analysis relative to control; assay type: functional
Outline: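 A549 cells incubated 24 h with compound at 10 µM. Membrane VEGFR-2 (fixed cells) and total VEGFR-2 (permeabilized or lysate) stained with Alexa Fluor 647 anti-CD309 and quantified by flow cytometry relative to DMSO control; mean ± SD of three experiments.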

A549 [5] = assay: Immunomodulatory activity in human A549 cells assessed as reduction in c-Myc expression level at 100 uM incubated for 24 hrs by ELISA relative to control; assay type: functional; set-up: scale not given: the % may be the effect or the level left
Outline: (§3)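 A549 cells (3·10⁵/well) treated 24 h with compound; final concentration 100 µM for some compounds and 15 µM for others per table footnote. Lysates protein-normalized by Bradford, and PD-L1 and c-Myc quantified by commercial ELISA kits as % of DMSO-treated cells. Mean ± SD of three experiments.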

HMEC-1 [6] = assay: Effect on VEGFR2 in HMEC1 cells assessed as membrane VEGFR2 level at 10 uM incubated for 24 hrs by flow cytometric analysis relative to control; assay type: functional, Homo sapiens
Outline: (§4)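 HMEC-1 cells exposed 24 h to compound. Membrane VEGFR-2 measured on fixed cells stained with Alexa Fluor 647 anti-CD309; total VEGFR-2 measured on lysates or permeabilized cells. Read by flow cytometry as % of DMSO control; mean ± SD of three experiments.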

MCF7 = assay: Antiproliferative activity against human MCF7 cells incubated for 2 days by MTT assay; assay type: functional, cell-based; conditions: MCF7, 48 h; outline: as §2
A549 [7] = assay: Induction of apoptosis in human A549 cells assessed as apoptotic cells at 100 uM incubated for 24 hrs by FITC-Annexin V staining based flow cytometric analysis (reference value: 20%); assay type: functional
HMEC-1 [8] = assay: Antiangiogenic activity against HMEC1 cells assessed as inhibition of tube formation incubated for 20 hrs by matrigel based tube formation assay; assay type: functional, Homo sapiens
Outline: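 HMEC-1 cells in EGM-2MV medium seeded at 2 x 10⁴ cells/well on Matrigel (10 mg/mL, gelled 30 min at 37°C) and attached for 30 min. Compounds were added at different concentrations and tube formation was assessed after 20 h at 37°C. The minimum concentration at which inhibition began was reported. Data representative of three experiments.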

HMEC-1 [9] = assay: Antiproliferative activity against HMEC1 cells incubated for 2 days by MTT assay; assay type: cell-based; conditions: Homo sapiens, HMEC-1, 48 h; outline: as §2
A549 [10] = assay: Immunomodulatory activity in human A549 cells assessed as reduction in PD-L1 expression level at 100 uM incubated for 24 hrs by ELISA relative to control; assay type: functional; set-up: scale not given: the % may be the effect or the level left; outline: as §3
HMEC-1 [11] = assay: Effect on VEGFR2 in HMEC1 cells assessed as total VEGFR2 level at 10 uM incubated for 24 hrs by flow cytometric analysis relative to control; assay type: functional, Homo sapiens; outline: as §4
[12] = biological target: Programmed cell death 1 ligand 1 (Homo sapiens) (UniProt Q9NZQ7); assay: Binding affinity to PDL1 (unknown origin) assessed as change in melting temperature at 100 uM by fluorescence based real time RT-PCR analysis
Programmed cell death 1 ligand 1 (Homo sapiens), sequence (Q9NZQ7 whole entry): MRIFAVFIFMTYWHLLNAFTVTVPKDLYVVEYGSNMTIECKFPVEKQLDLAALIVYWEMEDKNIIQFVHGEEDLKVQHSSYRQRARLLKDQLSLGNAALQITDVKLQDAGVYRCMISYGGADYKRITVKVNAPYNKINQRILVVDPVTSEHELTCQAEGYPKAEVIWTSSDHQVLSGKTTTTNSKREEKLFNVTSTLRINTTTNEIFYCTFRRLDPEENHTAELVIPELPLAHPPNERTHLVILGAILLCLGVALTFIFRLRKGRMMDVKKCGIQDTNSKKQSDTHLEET

[13] = biological target: Vascular endothelial growth factor receptor 2 (Homo sapiens) (UniProt P35968); assay: Inhibition of VEGFR2 in HMEC1 cells assessed as phosphorylated Erk1/2 level at 10 uM incubated for 24 hrs by Western blot analysis relative to control; assay type: cell-based
Outline: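 HMEC-1 lysates from the phospho-VEGFR-2 experiment (24 h compound, serum starvation, 30 min VEGF-165 stimulation) used at 100 µg protein for SDS gel electrophoresis and PVDF transfer. Blocked in 5% milk/TBST, then probed overnight at 4 °C with anti-phospho-ERK1/2 (T202/[…]) and an HRP secondary. Chemiluminescent detection; β-actin as internal control; quantified versus DMSO control.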

A549 [14] = assay: Effect on VEGFR2 in human A549 cells assessed as total VEGFR2 level at 10 uM incubated for 24 hrs by flow cytometric analysis relative to control; assay type: functional
HEK293 = assay: Antiproliferative activity against HEK293 cells incubated for 2 days by MTT assay; assay type: cell-based; conditions: Homo sapiens, HEK293, 48 h; outline: as §2
A549 [15] = assay: Antiproliferative activity against human A549 cells at 200 uM incubated for 24 hrs in presence of Jurkat T cells by trypan blue staining based Neubauer chamber method relative to control; assay type: functional
Outline: (§5)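 Co-culture of 5 × 10⁴ tumor cells/well with 2 × 10⁵ PD-1-expressing Jurkat T cells in 1.5 mL, treated 24 h with compound at 200 µM. Supernatant discarded; tumor cells trypsinized, stained with trypan blue and living cells counted in a Neubauer chamber. Proliferation inhibition (%) attributable to Jurkat presence reported; representative of three experiments.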

[16] = biological target: Vascular endothelial growth factor receptor 2 (Homo sapiens) (UniProt P35968)
HMEC-1 [17] = assay: Ratio of MAC for sorafenib to MAC of test compound for antiangiogenic activity against HMEC1 cells; assay type: functional, Homo sapiens
A549 [18] = assay: Antiproliferative activity against human A549 cells incubated for 2 days by MTT assay; assay type: functional, cell-based; conditions: A549, 48 h; outline: as §2
A549 [19] = assay: Immunomodulatory activity in human A549 cells assessed as inhibition of PD-L1 level at 100 uM incubated for 24 hrs by confocal laser scanning microscopic method; assay type: functional, cell-based
Outline: (§6)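 A549 cells on cover glass treated 24 h at 100 µM, permeabilized with PEM-Triton X-100 0.5% and fixed in 3.7% formaldehyde. Direct immunostaining 2 h at 37°C in darkness with anti-PD-L1-AlexaFluor647 (excitation 650, emission 665 nm) and anti-c-Myc-FITC (excitation 488, emission 496–535 nm). Confocal microscopy, 63x oil objective.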

A549 [20] = assay: Immunomodulatory activity in human A549 cells assessed as inhibition of c-Myc level at 100 uM incubated for 24 hrs by confocal laser scanning microscopic method; assay type: functional, cell-based; outline: as §6
A549 [21] = assay: Effect on VEGFR2 in human A549 cells assessed as inhibition of VEGFR2 protein internalization to nucleus incubated for 24 hrs by confocal laser scanning microscopic method; assay type: functional, cell-based; outline: as §1
HMEC-1 [22] = assay: Antiangiogenic activity against HMEC1 cells assessed as inhibition of neovascularization at 0.01 to 1 uM incubated for 20 hrs; assay type: functional, cell-based; conditions: Homo sapiens
Outline: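 HMEC-1 cells seeded on Matrigel-coated wells (10 mg/mL Matrigel, gelled 30 min at 37°C) at 2 x 10⁴ cells/well in EGM-2MV medium and allowed to attach 30 min. Compound was then added at 1, 0.1 and 0.01 µM, and tube destruction was assessed after 20 h at 37°C by imaging.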

HMEC-1 [23] = assay: Effect on VEGFR2 in HMEC1 cells assessed as membrane VEGFR2 level at 100 uM incubated for 24 hrs by flow cytometric analysis relative to control; assay type: functional, Homo sapiens
Outline: (§7)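 HMEC-1 cells exposed 24 h to compound at 100 µM. Membrane VEGFR-2 measured on fixed cells stained with Alexa Fluor 647 anti-CD309; total VEGFR-2 measured after Triton X-100 permeabilization before fixation. Read by flow cytometry as % of DMSO control.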

HMEC-1 [24] = assay: Effect on VEGFR2 in HMEC1 cells assessed as total VEGFR2 level at 100 uM incubated for 24 hrs by flow cytometric analysis relative to control; assay type: functional, Homo sapiens; outline: as §7
A549 [25] = assay: Effect on VEGFR2 in human A549 cells assessed as total VEGFR2 level at 100 uM incubated for 24 hrs by flow cytometric analysis relative to control; assay type: functional
A549 [26] = assay: Effect on VEGFR2 in human A549 cells assessed as membrane VEGFR2 level at 100 uM incubated for 24 hrs by flow cytometric analysis relative to control; assay type: functional
Outline: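 A549 cells exposed 24 h to compound at 100 µM. Membrane VEGFR-2 stained on fixed cells with Alexa Fluor 647 anti-VEGFR-2; Triton X-100 permeabilization before fixation used for total VEGFR-2. Flow cytometry, % of DMSO control; mean ± SD of three experiments.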

HT-29 [27] = assay: Antiproliferative activity against human HT-29 cells at 200 uM incubated for 24 hrs in presence of Jurkat T cells by trypan blue staining based Neubauer chamber method relative to control; assay type: functional; outline: as §5

| Activity [2] | pIC50 (HT-29 [3]) | pIC50 (HeLa) | pIC50 (MCF7) | Activity [13] | ΔTm [16] [°C] | pIC50 (A549 [18]) | SMILES | Activity (A549 [1]) | Activity (A549 [4]) [%] | Activity (A549 [5]) [%] | Activity (HMEC-1 [6]) [%] | Activity (A549 [7]) [%] | MAC (HMEC-1 [8]) [µM] | pIC50 (HMEC-1 [9]) | Activity (A549 [10]) [%] | Activity (HMEC-1 [11]) [%] | ΔTm [12] [°C] | Activity (A549 [14]) [%] | pIC50 (HEK293) | Activity (A549 [15]) [%] | other results |
| --- | --- | --- | --- | --- | --- | --- | --- | --- | --- | --- | --- | --- | --- | --- | --- | --- | --- | --- | --- | --- | --- |
| inactive | 5.46 | 4.95 | 5.37 | inactive | 8.35 | 5.11 | COc1ccc(/C=C/c2cccc(NC(=O)Nc3cccc(Cl)c3)c2)cc1 | Active | 52 | 65 | 55 | 75 | 0.1 | 5.70 | 49 | 106 | 3.91 | 32 | 5.62 | 76 | Ratio (HMEC-1 [17]): 100 |
| inactive | 6.28 | 6.15 | 6.40 | inactive | 6.25 | 5.82 | COc1ccc(/C=C/c2cccc(NC(=O)Nc3ccc(Cl)cc3)c2)cc1 | Active | 56 | 37 | 56 | 48 | 0.1 | 5.74 | 25 | 109 | 1.18 | 10 | 6.00 | 86 | Activity (A549 [19]): Active; Activity (A549 [20]): Active; Activity (A549 [21]): Active; Activity (HMEC-1 [22]): Active; Ratio (HMEC-1 [17]): 100 |
| – | 4.72 | < 4.00 | 4.70 | – | – | 5.22 | Cc1c(COc2ccc(CN3CCCCC3C(=O)O)cc2Br)cccc1-c1ccccc1 (centres undefined) | – | – | 60 | – | – | – | – | 68 | – | 3.68 | – | 4.22 | 55 | Activity (A549 [19]): Active; Activity (HT-29 [27]): 53%; Activity (A549 [20]): Active |

| SMILES | Activity [2] | pIC50 (HT-29 [3]) | pIC50 (HeLa) | pIC50 (MCF7) | Activity [13] | ΔTm [16] [°C] | pIC50 (A549 [18]) | Activity (A549 [1]) | Activity (A549 [4]) [%] | Activity (A549 [5]) [%] | Activity (HMEC-1 [6]) [%] | Activity (A549 [7]) [%] | MAC (HMEC-1 [8]) [µM] | pIC50 (HMEC-1 [9]) | Activity (A549 [10]) [%] | Activity (HMEC-1 [11]) [%] | ΔTm [12] [°C] | Activity (A549 [14]) [%] | pIC50 (HEK293) | Activity (A549 [15]) [%] | other results |
| --- | --- | --- | --- | --- | --- | --- | --- | --- | --- | --- | --- | --- | --- | --- | --- | --- | --- | --- | --- | --- | --- |
| CNC(=O)c1cc(Oc2ccc(NC(=O)Nc3ccc(Cl)c(C(F)(F)F)c3)cc2)ccn1 [SORAFENIB] | – | 4.77 | 5.21 | 4.85 | – | – | 4.57 | – | 92 | – | 46 | 48 | 10 | 4.47 | – | 64 | – | 85 | 5.30 | – | Activity (HMEC-1 [23]): 46%; Activity (HMEC-1 [24]): 64%; Activity (A549 [25]): 85%; Activity (A549 [26]): 92% |
